Results reported in ChEMBL document CHEMBL1944515 (J Med Chem, 2012).
The source made the active and inactive calls. The rule behind the calls is not given here.

Assays:
[1] = test system: HeLa; assay: Cytotoxicity against human HeLa cells after 72 hrs by MTT assay; type: functional, cell-based
[2] = test system: A549; assay: Cytotoxicity against human A549 cells after 72 hrs by MTT assay; type: functional, cell-based; conditions: A549, 72 h
[3] = test system: HL-60; assay: Cytotoxicity against human HL60 cells after 72 hrs by MTT assay; type: functional, cell-based; conditions: HL-60, 72 h
[4] = test system: Jurkat; assay: Cytotoxicity against human Jurkat cells after 72 hrs by MTT assay; type: functional, cell-based
Summary of the method: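 8 × 10^3 cells/well were preincubated 18 h at 37 °C, 5% CO2, then given graded concentrations for 72 h, with final DMSO not above 0.25%. Viability was read by MTT. […] Mean ± SE from at least three experiments.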

[5] = test system: MCF7; assay: Cytotoxicity against human MCF7 cells after 72 hrs by MTT assay; type: functional, cell-based; conditions: MCF7, 72 h
[6] = test system: HT-29; assay: Cytotoxicity against human HT-29 cells after 72 hrs by MTT assay; type: functional, cell-based; conditions: HT-29, 72 h
[7] = Inhibition of bovine tubulin polymerisation after 20 mins by turbidimetric analysis; design: species or system Bos taurus
Summary of the method: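 Bovine brain tubulin at 10 μM was preincubated with varying compound concentrations in glutamate buffer at 30 °C, cooled to 0 °C, and 0.4 mM GTP added. Samples were warmed to 30 °C and assembly followed by turbidity at 350 nm.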

[8] = species: Bos taurus; assay: Displacement of [3H]colchicine from bovine tubulin at 5 uM by DEAE-cellulose filter method
Summary of the method: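 Inhibition of [3H]colchicine binding was measured in mixtures of 1 μM tubulin, 5 μM [3H]colchicine and 5 μM test compound. Results are percent inhibition of binding.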

[9] = test system: LoVo; assay: Cytotoxicity against human LoVo cells after 72 hrs by MTT assay; type: functional, cell-based
Summary of the method: (§1)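 Cells seeded at 8 × 10^3 per well and left 18 h at 37 °C, 5% CO2, then given fresh medium with compound at a range of concentrations for 72 h; DMSO at most 0.25% final. Viability read by MTT relative to 0.25% DMSO-treated cells. […] LoVoDoxo kept in Ham's F12 with 0.1 μg/mL doxorubicin; A549-T12 kept in DMEM with 12 nM paclitaxel.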

[10] = test system: LoVo; assay: Cytotoxicity against human doxorubicin-resistant LoVo cells after 72 hrs by MTT assay; type: functional, cell-based; summary of the method: as §1
[11] = test system: LoVo; assay: Resistance ratio of IC50 for human doxorubicin-resistant LoVo cells to human LoVo cells; type: functional
[12] = test system: CCRF-CEM; assay: Cytotoxicity against human CEM cells after 72 hrs by MTT assay; type: functional, cell-based; summary of the method: as §1
[13] = Cytotoxicity against human CEM/VBL100 cells after 72 hrs by MTT assay; type: functional, cell-based; conditions: CEM/VBL100, 72 h; summary of the method: as §1
[14] = test system: CCRF-CEM; assay: Resistance ratio of IC50 for human CEM/VBL100 cells to IC50 for human CEM cells; type: functional
[15] = Cytotoxicity against human A549-T12 cells after 72 hrs by MTT assay; type: functional, cell-based; conditions: A549, 72 h; summary of the method: as §1
[16] = test system: A549; assay: Resistance ratio of IC50 for human A549-T12 cells to IC50 for human A549 cells; type: functional
[17] = test system: HeLa; assay: Induction of cell cycle arrest in human HeLa cells assessed as increase in G2/M phase cells after 24 hrs by flow cytometry; type: functional, cell-based
Summary of the method: (§2)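 5 × 10^5 exponentially growing HeLa cells were treated with 15–250 nM for 24 h, fixed in ice-cold 70% ethanol, then treated with lysis buffer containing RNase A and 0.1% Triton X-100. PI staining of DNA content, read by flow cytometry. Mean ± SEM of three independent experiments.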

[18] = test system: HeLa; assay: Induction of cell cycle arrest in human HeLa cells assessed as increase in G2/M phase cells at 30 nM after 24 hrs by flow cytometry; type: functional, cell-based; summary of the method: as §2
[19] = test system: HeLa; assay: Induction of cell cycle arrest in human HeLa cells assessed as G2/M phase cells at 60 nM after 24 hrs by flow cytometry; type: functional
Summary of the method: (§3)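 Exponentially growing HeLa cells (5 × 10^5) were treated 24 h at 15–250 nM. Cells were fixed in ice-cold 70% ethanol, lysed with RNase A/0.1% Triton X-100 buffer and stained with propidium iodide. DNA content was measured by flow cytometry to score G2/M fraction. Mean ± SEM of three independent experiments.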

[20] = test system: HeLa; assay: Induction of cell cycle arrest in human HeLa cells assessed as decrease in G1 phase cells at 15 to 250 nM after 24 hrs by flow cytometry; type: functional, cell-based; summary of the method: as §2
[21] = test system: HeLa; assay: Induction of cell cycle arrest in human HeLa cells assessed as decrease in S phase cells at 15 to 250 nM after 24 hrs by flow cytometry; type: functional, cell-based; summary of the method: as §2
[22] = test system: HeLa; assay: Induction of apoptosis in human HeLa cells assessed as increase in annexin-V positive apoptotic cells after 24 to 48 hrs by FITC conjugated annexin-V/PI staining-based flow cytometry; type: functional, cell-based
Summary of the method: (§4)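 Flow cytometry of HeLa cells after 24 or 48 h exposure, double-stained with annexin-V-FITC and propidium iodide. Excitation at 488 nm, emission at 525 nm (FITC) and 585 nm (PI). Quadrants scored as live, early apoptotic, late apoptotic or necrotic cells.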

[23] = test system: HeLa; assay: Induction of apoptosis in human HeLa cells assessed as increase in annexin-V positive apoptotic cells at 50 to 100 nM by FITC conjugated annexin-V/PI staining-based flow cytometry; type: functional, cell-based; conditions: TDE = time-dependent effect; summary of the method: as §4
[24] = test system: HeLa; assay: Induction of mitochondrial depolarization in human HeLa cells after 24 to 48 hrs by JC1-based fluorescent staining; type: functional, cell-based
Summary of the method: (§5)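 Mitochondrial membrane potential in HeLa cells after 24 or 48 h incubation, measured with the JC-1 dye by flow cytometry. Aggregates read as red (590 nm) and monomers as 530 nm; output is the percentage of depolarized cells. Mean ± SEM of three independent experiments.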

[25] = test system: HeLa; assay: Induction of mitochondrial depolarization in human HeLa cells at 50 to 100 nM by JC1-based fluorescent staining; type: functional, cell-based; conditions: TDE = time-dependent effect; summary of the method: as §5
[26] = test system: HeLa; assay: Induction of ROS production in human HeLa cells at 50 to 100 nM after 24 to 48 hrs by HE staining-based flow cytometry; type: functional, cell-based
Summary of the method: (§6)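 HeLa cells were exposed for 24 or 48 h, then stained with hydroethidine or H2-DCFDA for ROS and read by flow cytometry. DMSO ≤0.25%. Mean ± SEM of three independent experiments.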

[27] = test system: HeLa; assay: Induction of ROS production in human HeLa cells at 50 to 100 nM after 24 to 48 hrs by H2-DCFDA staining-based flow cytometry; type: functional, cell-based; summary of the method: as §6
[28] = test system: HeLa; assay: Induction of cell cycle arrest in human HeLa cells assessed as increase in G2/M phase cells at 15 to 250 nM after 24 hrs by flow cytometry; type: functional, cell-based; summary of the method: as §3
[29] = Inhibition of tubulin polymerization
Summary of the method: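 Bovine brain tubulin at 10 μM in glutamate buffer was preincubated with compound at varying concentrations at 30 °C, then cooled to 0 °C. GTP was added to 0.4 mM and the mixture rewarmed to 30 °C. Assembly was followed by turbidity at 350 nm.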

| SMILES | IC50 [1] [µM] | IC50 [2] [µM] | IC50 [3] [µM] | IC50 [4] [µM] | IC50 [5] [µM] | IC50 [6] [µM] | IC50 [7] [µM] | inhibition [8] [%] | other results |
| --- | --- | --- | --- | --- | --- | --- | --- | --- | --- |
| COc1ccc(-c2nnnn2-c2cc(OC)c(OC)c(OC)c2)cc1 | 0.0026 | 0.222 | 0.0029 | 0.0026 | 0.0385 | 0.0046 | 2.5 | 54 |  |
| COc1ccc(-n2nnnc2-c2cc(OC)c(OC)c(OC)c2)cc1 | 0.952 | > 10 | 0.0403 | 0.209 | 0.0271 | 0.265 | 2.1 | 70 |  |
| CCOc1ccc(-n2nnnc2-c2cc(OC)c(OC)c(OC)c2)cc1 | 0.0003 | 0.0074 | 0.0007 | 0.00026 | 0.0028 | 0.0031 | 2 | 71 | IC50 [9]: 0.118 µM; IC50 [10]: 0.0969 µM; Ratio IC50 [11]: 0.8; IC50 [12]: 0.0038 µM; IC50 [13]: 0.0005 µM; Ratio IC50 [14]: 0.1; IC50 [15]: 0.0042 µM; Ratio IC50 [16]: 0.6; Activity [17]: Dose-dependent effect; Activity [18]: Active; Activity [19]: >80%; Activity [20]: Active; Activity [21]: Active; Activity [22]: Dose-dependent effect; Activity [23]: tde; Activity [24]: Dose-dependent effect; Activity [25]: tde; Activity [26]: Active; Activity [27]: Active |
| COc1cc(-n2nnnc2-c2ccc(C)cc2)cc(OC)c1OC | 0.255 | 3.42 | 0.329 | 0.222 | 1.79 | 0.673 |  |  |  |
| CCCCCOc1ccc(-c2nnnn2-c2cc(OC)c(OC)c(OC)c2)cc1 | 6.4 | > 10 | > 10 | > 10 | > 10 | > 10 |  |  |  |
| COc1ccc(-c2nnnn2-c2cc(OC)c(OC)c(OC)c2)cc1Cl | 0.0023 | 0.402 | 0.0036 | 0.01 | 0.0252 | 0.0359 | 3.5 | 50 |  |
| CCc1ccc(-c2nnnn2-c2cc(OC)c(OC)c(OC)c2)cc1 | 0.029 | 3.38 | 0.0531 | 0.0551 | 0.0126 | 0.182 | 3.7 | 47 |  |
| COc1ccc(-c2nnnn2-c2cc(OC)c(OC)c(OC)c2)cc1F | 0.0028 | 0.332 | 0.0073 | 0.0013 | 0.0297 | 0.0027 | 2.1 | 60 |  |
| COc1cc(-n2nnnc2-c2cccs2)cc(OC)c1OC | > 10 | > 10 | > 10 | > 10 | > 10 | > 10 |  |  |  |
| CCOc1ccc(-c2nnnn2-c2cc(OC)c(OC)c(OC)c2)cc1Cl | 0.0026 | 0.0288 | 0.0008 | 0.00023 | 0.0018 | 0.0016 | 2 | 58 | IC50 [9]: 0.0125 µM; IC50 [10]: 0.0157 µM; Ratio IC50 [11]: 1.3; IC50 [12]: 0.0007 µM; IC50 [13]: 0.0007 µM; Ratio IC50 [14]: 1; IC50 [15]: 0.0315 µM; Ratio IC50 [16]: 1.1; Activity [28]: Active |
| COc1cc(-n2nnnc2-c2ccccc2)cc(OC)c1OC | 4.1 | > 10 | 0.903 | 0.0038 | > 10 | > 10 |  |  |  |
| COc1cc(-n2nnnc2-c2ccc(C(C)=O)cc2)cc(OC)c1OC | 0.648 | > 10 | 0.596 | 0.325 | > 10 | 6.03 |  |  |  |
| COc1cc(-c2nnnn2-c2cc(OC)c(OC)c(OC)c2)cc(OC)c1OC | > 10 | > 10 | > 10 | > 10 | > 10 | > 10 |  |  |  |
| CCCOc1ccc(-c2nnnn2-c2cc(OC)c(OC)c(OC)c2)cc1 | 0.0111 | 0.495 | 0.0433 | 0.047 | 0.0662 | 0.105 | 3.1 | 46 |  |
| CCOc1ccc(-c2ncnn2-c2cc(OC)c(OC)c(OC)c2)cc1 |  |  |  |  |  |  | 0.76 | 86 |  |
| COc1ccc(-c2nnnn2-c2cc(OC)c(OC)c(OC)c2)cc1OC | 0.259 | 3.57 | 0.488 | 0.345 | 2.72 | 0.355 |  |  |  |
| COc1ccc(-c2nnnn2-c2cc(OC)c(OC)c(OC)c2)cc1N |  |  |  |  |  |  |  |  | IC50 [29]: 2 µM |
| CCCCOc1ccc(-c2nnnn2-c2cc(OC)c(OC)c(OC)c2)cc1 | > 10 | > 10 | > 10 | > 10 | > 10 | > 10 |  |  |  |
| COc1ccc(-c2nnnn2-c2cc(OC)c(OC)c(OC)c2)cc1C | 0.0021 | 0.0377 | 0.002 | 0.0041 | 0.0154 | 0.0056 | 2.5 | 59 |  |
